Assay results reported in ChEMBL document CHEMBL4765371, “Synthesis and evaluation of Na/K-ATP-ase inhibiting and cytotoxic in vitro activities of oleandrigenin and its selected 17β-(butenolidyl)- and 17β-(3-furyl)- analogues” (Eur J Med Chem, 2020).
Active and inactive are the calls of the source. The calls are words filed in the database; no cut-off is given here.

Assays:
MCF7 = assay: Cytotoxicity against human MCF7 cells assessed as reduction in cell viability incubated for 72 hrs by resazurin assay; format: functional, cell-based; conditions: MCF7, 72 h
Procedure, shortened: (§1)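 Cells (CEM, HeLa, MCF7, BJ fibroblasts) exposed to compounds for 72 h, viability read by resazurin staining. Values are means ± SD from at least three independent experiments run in triplicate.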

HeLa [1] = assay: Downregulation of p53 protein expression in human HeLa cells at 1 to 10 uM incubated for 24 hrs by Western blotting analysis; format: functional, cell-based; conditions: dose 1-10 µM
Procedure, shortened: (§2)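 HeLa cells treated 24 h at 1 and 10 µM. Lysates resolved by SDS-PAGE and immunoblotted for PARP-1, caspase-7 zymogen and fragment, Mcl-1, Bcl-2, p53, phospho-Rb, total Rb, phospho-Src (Tyr416) and total Src. β-actin used as loading control. Compared with untreated controls; three repeats.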

HeLa [2] = assay: Induction of cell cycle arrest in human HeLa cells assessed as increase in accumulation at S phase at 1 to 10 uM incubated for 24 hrs by PI staining based flow cytometry analysis; format: functional; conditions: dose 1-10 µM
Procedure, shortened: (§3)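 HeLa cells treated 24 h at 1 or 10 µM, then harvested, fixed and stained with propidium iodide. DNA content measured by flow cytometry and cells assigned to subG1 (apoptotic), G0/G1, S and G2/M. Compared with untreated and DMSO-only controls. Means of three independent experiments in triplicate; one-way ANOVA, p < 0.05.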

HeLa [3] = assay: Induction of apoptosis in human HeLa cells assessed as fold increase in caspase 3/7 activity at 1 to 10 uM incubated for 24 hrs by fluorescence based assay relative to control; format: functional; conditions: dose 1-10 µM
HeLa [4] = assay: Induction of apoptosis in human HeLa cells assessed as reduction in Rb phosphorylation at 1 to 10 uM incubated for 24 hrs by Western blotting analysis; format: functional, cell-based; conditions: dose 1-10 µM; procedure, shortened: as §2
HeLa [5] = assay: Induction of apoptosis in human HeLa cells assessed as reduction in Rb level at 1 to 10 uM incubated for 24 hrs by Western blotting analysis; format: functional, cell-based; conditions: dose 1-10 µM; procedure, shortened: as §2
HeLa [6] = assay: Induction of apoptosis in human HeLa cells assessed as increase in PARP-1 cleavage at 10 uM incubated for 24 hrs by Western blotting analysis; format: functional, cell-based; procedure, shortened: as §2
HeLa [7] = assay: Induction of cell cycle arrest in human HeLa cells assessed as increase in accumulation at subG1 phase at 1 to 10 uM incubated for 24 hrs by PI staining based flow cytometry analysis relative to control; format: functional; conditions: dose 1-10 µM; procedure, shortened: as §3
HeLa [8] = assay: Induction of apoptosis in human HeLa cells assessed as increase in caspase 7 fragmentation at 1 to 10 uM incubated for 24 hrs by Western blotting analysis; format: functional, cell-based; conditions: dose 1-10 µM; procedure, shortened: as §2
HeLa [9] = assay: Effect on Src kinase protein expression in human HeLa cells at 1 uM incubated for 24 hrs by western blot analysis; format: functional, cell-based; procedure, shortened: as §2
HeLa [10] = assay: Downregulation of Src kinase activity in human HeLa cells assessed as decrease in Src kinase phosphorylation at Tyr416 residue at 1 uM incubated for 24 hrs by Western blotting analysis
HeLa [11] = assay: Induction of cell cycle arrest in human HeLa cells assessed as increase in accumulation at G2/M phase at 10 uM incubated for 24 hrs by PI staining based flow cytometry analysis relative to control; format: functional; procedure, shortened: as §3
HeLa [12] = assay: Induction of cell cycle arrest in human HeLa cells assessed as decrease in accumulation of cells at G0/G1 phase at 1 to 10 uM incubated for 24 hrs by PI staining based flow cytometry analysis relative to control; format: functional; design: scale not given: the % may be the effect or the level left; conditions: dose 1-10 µM; procedure, shortened: as §3
BJ = assay: Cytotoxicity against human BJ cells assessed as reduction in cell viability incubated for 72 hrs by resazurin assay; format: cell-based; procedure, shortened: as §1
Sus scrofa = species: Sus scrofa; assay: Inhibition of porcine kidney Na+/K+ ATPase at 50 uM assessed as enzyme residual activity using ATP as substrate incubated for 2 mins followed by substrate addition and measured after 6 mins (reference value: 100 +/-3.16%); format: tissue-based; conditions: time 8.0 min
CCRF-CEM = assay: Cytotoxicity against human CEM cells assessed as reduction in cell viability incubated for 72 hrs by resazurin assay; format: functional, cell-based; procedure, shortened: as §1
HeLa [13] = assay: Induction of cell cycle arrest in human HeLa cells assessed as increase in accumulation at G2/M phase at 1 uM incubated for 24 hrs by PI staining based flow cytometry analysis relative to control; format: functional; procedure, shortened: as §3
HeLa [14] = assay: Induction of apoptosis in human HeLa cells assessed as downregulation of Bcl2 protein expression at 1 uM incubated for 24 hrs by Western blotting analysis; format: functional, cell-based; procedure, shortened: as §2
HeLa [15] = assay: Cytotoxicity against human HeLa cells assessed as reduction in cell viability incubated for 72 hrs by resazurin assay; format: functional, cell-based; procedure, shortened: as §1
HeLa [16] = assay: Induction of apoptosis in human HeLa cells assessed as downregulation of Mcl1 protein expression at 1 to 10 uM incubated for 24 hrs by Western blotting analysis; format: functional, cell-based; conditions: dose 1-10 µM; procedure, shortened: as §2
HeLa [17] = assay: Induction of apoptosis in human HeLa cells assessed as downregulation of Bcl2 protein expression at 1 to 10 uM incubated for 24 hrs by Western blotting analysis; format: functional, cell-based; conditions: dose 1-10 µM; procedure, shortened: as §2
HeLa [18] = assay: Induction of apoptosis in human HeLa cells assessed as reduction in Rb phosphorylation at 1 uM incubated for 24 hrs by Western blotting analysis; format: functional, cell-based; procedure, shortened: as §2

CC(=O)O[C@H]1CC[C@@]2(C)[C@H](CC[C@@H]3[C@@H]2CC[C@]2(C)[C@@H](C4=CC(=O)OC4)[C@@H](OC(C)=O)C[C@]32O)C1 [GITOXIGENIN DIACETATE]
IC50 (MCF7): 1.7 µM
inhibition (HeLa [1]): Active
Activity (HeLa [2]): Active
fold change (FC) (HeLa [3]): 2
Activity (HeLa [4]): Active
Activity (HeLa [5]): Active
Activity (HeLa [6]): Active
fold change (FC) (HeLa [7]): 2
Activity (HeLa [8]): Active
Activity (HeLa [9]): inactive
inhibition (HeLa [10]): Active
Activity (HeLa [11]): 11.9%
Activity (HeLa [12]): 4.4%
IC50 (BJ): 0.2 µM
Activity (Sus scrofa): 101%
IC50 (CCRF-CEM): 0.4 µM
Activity (HeLa [13]): 13.1%
Activity (HeLa [14]): Active
IC50 (HeLa [15]): 1.1 µM
Activity (HeLa [16]): Active

CO[C@H]1C[C@H](O[C@H]2CC[C@@]3(C)[C@H](CC[C@@H]4[C@@H]3CC[C@]3(C)[C@@H](C5=CC(=O)OC5)[C@@H](OC(C)=O)C[C@]43O)C2)O[C@@H](C)[C@@H]1O
Activity (Sus scrofa): 59.2%

CC(=O)O[C@H]1C[C@]2(O)[C@@H]3CC[C@@H]4C[C@@H](O)CC[C@]4(C)[C@H]3CC[C@]2(C)[C@H]1c1ccoc1
IC50 (MCF7): 16.1 µM
IC50 (BJ): 4 µM
Activity (Sus scrofa): 42.4%
IC50 (CCRF-CEM): 9.4 µM
IC50 (HeLa [15]): 14.2 µM

CC(C)(C)[Si](C)(C)O[C@H]1CC[C@@]2(C)[C@H](CC[C@@H]3[C@@H]2CC[C@]2(C)[C@@H](c4ccoc4)[C@@H](O)[C@H]4O[C@]342)C1
IC50 (MCF7): 14 µM
IC50 (BJ): 16.3 µM
Activity (Sus scrofa): 74.4%
IC50 (CCRF-CEM): 34.7 µM
IC50 (HeLa [15]): 32.3 µM

C[C@]12CC[C@H](O)C[C@H]1CC[C@@H]1[C@@H]2CC[C@]2(C)[C@@H](c3ccoc3)[C@@H](O)C[C@]12O
IC50 (MCF7): 10.6 µM
inhibition (HeLa [1]): Active
Activity (HeLa [17]): Active
Activity (HeLa [2]): Active
Activity (HeLa [18]): inactive
fold change (FC) (HeLa [3]): 2
Activity (HeLa [5]): Active
Activity (HeLa [6]): Active
fold change (FC) (HeLa [7]): 2
Activity (HeLa [8]): Active
Activity (HeLa [9]): inactive
inhibition (HeLa [10]): Active
Activity (HeLa [11]): Active
Activity (HeLa [12]): 4.4%
IC50 (BJ): 1.9 µM
Activity (Sus scrofa): 7.9%
IC50 (CCRF-CEM): 3.6 µM
Activity (HeLa [13]): Active
IC50 (HeLa [15]): 14.5 µM
Activity (HeLa [16]): Active

CC(=O)O[C@H]1C[C@]2(O)[C@@H]3CC[C@@H]4C[C@@H](O[Si](C)(C)C(C)(C)C)CC[C@]4(C)[C@H]3CC[C@]2(C)[C@H]1C1=CC(=O)OC1
IC50 (MCF7): 20.3 µM
IC50 (BJ): 10.6 µM
Activity (Sus scrofa): 79.3%
IC50 (CCRF-CEM): 17.3 µM
IC50 (HeLa [15]): 34.1 µM

CC(=O)O[C@H]1C[C@]2(O)[C@@H]3CC[C@@H]4C[C@@H](O)CC[C@]4(C)[C@H]3CC[C@]2(C)[C@H]1C1=CC(=O)OC1
inhibition (HeLa [1]): Active
fold change (FC) (HeLa [3]): 2
Activity (HeLa [4]): Active
Activity (HeLa [5]): Active
Activity (HeLa [6]): Active
Activity (HeLa [8]): Active
Activity (HeLa [12]): 4.4%
Activity (Sus scrofa): 64.8%

CC(=O)O[C@H]1CC[C@@]2(C)[C@H](CC[C@@H]3[C@@H]2CC[C@]2(C)[C@@H](c4ccoc4)[C@@H](OC(C)=O)C[C@]32O)C1
IC50 (MCF7): 20.2 µM
IC50 (BJ): 6.2 µM
Activity (Sus scrofa): 79.9%
IC50 (CCRF-CEM): 14.2 µM
IC50 (HeLa [15]): 43.1 µM

CC(=O)O[C@H]1C[C@]2(O)[C@@H]3CC[C@@H]4C[C@@H](O[Si](C)(C)C(C)(C)C)CC[C@]4(C)[C@H]3CC[C@]2(C)[C@H]1c1ccoc1
IC50 (MCF7): > 50 µM
IC50 (BJ): > 50 µM
Activity (Sus scrofa): 69.1%
IC50 (CCRF-CEM): > 50 µM
IC50 (HeLa [15]): > 50 µM

C[C@]12CC[C@H](O)C[C@H]1CC[C@@H]1[C@@H]2CC[C@]2(C)[C@@H](c3ccoc3)[C@@H](O)[C@H]3O[C@]132
IC50 (MCF7): > 50 µM
IC50 (BJ): > 50 µM
Activity (Sus scrofa): 75.5%
IC50 (CCRF-CEM): > 50 µM
IC50 (HeLa [15]): > 50 µM

CC(=O)O[C@H]1C[C@@]23O[C@@H]4OC(=O)C=C4[C@@H]1[C@@]2(C)CC[C@H]1[C@H]3CC[C@@H]2C[C@@H](O)CC[C@@]21C
IC50 (MCF7): > 50 µM
IC50 (BJ): > 50 µM
Activity (Sus scrofa): 83.9%
IC50 (CCRF-CEM): > 50 µM
IC50 (HeLa [15]): > 50 µM

CC(C)(C)[Si](C)(C)O[C@H]1CC[C@@]2(C)[C@H](CC[C@@H]3[C@@H]2CC[C@]2(C)[C@@H](c4ccoc4)[C@@H](O)C[C@]32O)C1
IC50 (MCF7): 19.4 µM
IC50 (BJ): 5.8 µM
Activity (Sus scrofa): 15.1%
IC50 (CCRF-CEM): 9.9 µM
IC50 (HeLa [15]): 26.7 µM
